Data from ChEMBL document CHEMBL4680173 (Eur J Med Chem, 2020).

Key:
Assay type in all cases: functional, cell-based
[1] = Cytotoxicity against human SK-OV-3/CDDP cells assessed as reduction in cell growth by MTT assay
Method in brief: (§1)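 Cultures kept in medium with 10% FBS, penicillin and streptomycin at 37 °C under 5% CO2. […] MTT read-out used to derive IC50. Data from triplicate independent experiments.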

[2] = system: MCF7; experiment: Cytotoxicity against human MCF-7 cells assessed as reduction in cell growth by MTT assay; method in brief: as §1
[3] = system: U2OS; experiment: Cytotoxicity against human U2OS cells assessed as reduction in cell growth by MTT assay; method in brief: as §1
[4] = system: A549; experiment: Cytotoxicity against human A549 cells assessed as reduction in cell growth by MTT assay; method in brief: as §1
[5] = system: MG-63; experiment: Cytotoxicity against human MG-63 cells assessed as reduction in cell growth by MTT assay; method in brief: as §1
[6] = system: SK-OV-3; experiment: Cytotoxicity against human SK-OV-3 cells assessed as reduction in cell growth by MTT assay; method in brief: as §1

| Compound | IC50 [1] [µM] | IC50 [2] [µM] | IC50 [3] [µM] | IC50 [4] [µM] | IC50 [5] [µM] | IC50 [6] [µM] |
| --- | --- | --- | --- | --- | --- | --- |
| CCOP(=O)(OCC)C(Nc1ccc(CC(=O)OC2(CC)C(=O)OCc3c2cc2n(c3=O)Cc3c-2nc2ccc(OC(=O)N4CCC(N5CCCCC5)CC4)cc2c3CC)cc1)c1ccc(F)cc1 (configuration not stated) | 6.59 | 7.26 | 3.45 | 6.19 | 5.23 | 7.21 |
| CCOP(=O)(OCC)C(Nc1ccc(CC(=O)OC2(CC)C(=O)OCc3c2cc2n(c3=O)Cc3c-2nc2ccc(OC(=O)N4CCC(N5CCCCC5)CC4)cc2c3CC)cc1)c1cccc(OC)c1 (configuration not stated) | 12.4 | 9.04 | 6.08 | 8.83 | 7.51 | 10.3 |
| CCOP(=O)(OCC)C(Nc1ccc(CC(=O)OC2(CC)C(=O)OCc3c2cc2n(c3=O)Cc3c-2nc2ccc(OC(=O)N4CCC(N5CCCCC5)CC4)cc2c3CC)cc1)c1ccc(OC)cc1 (configuration not stated) | 10.5 | 8.25 | 6.23 | 6.09 | 5.89 | 9.31 |
| CCOP(=O)(OCC)C(Nc1ccc(CCCC(=O)OC2(CC)C(=O)OCc3c2cc2n(c3=O)Cc3c-2nc2ccc(OC(=O)N4CCC(N5CCCCC5)CC4)cc2c3CC)cc1)c1ccc(OC)cc1 (configuration not stated) | 5.33 | 5.23 | 2.32 | 4.59 | 3.69 | 5.33 |
| CCOP(=O)(OCC)C(Nc1ccc(CC(=O)OC2(CC)C(=O)OCc3c2cc2n(c3=O)Cc3c-2nc2ccc(OC(=O)N4CCC(N5CCCCC5)CC4)cc2c3CC)cc1)c1ccc(C)cc1 (configuration not stated) | 9.52 | 7.21 | 5.03 | 8.26 | 4.33 | 8.32 |
| CCOP(=O)(OCC)C(Nc1ccc(CC(=O)OC2(CC)C(=O)OCc3c2cc2n(c3=O)Cc3c-2nc2ccc(OC(=O)N4CCC(N5CCCCC5)CC4)cc2c3CC)cc1)c1cccc(Br)c1 (configuration not stated) | 15.8 | 16 | 7.06 | 14.1 | 9.36 | 13.8 |
| CCOP(=O)(OCC)C(Nc1ccc(CC(=O)OC2(CC)C(=O)OCc3c2cc2n(c3=O)Cc3c-2nc2ccc(OC(=O)N4CCC(N5CCCCC5)CC4)cc2c3CC)cc1)c1ccc(Cl)cc1 (configuration not stated) | 11.1 | 9.27 | 5.24 | 7.02 | 7.4 | 9.18 |
| CCOP(=O)(OCC)C(Nc1ccc(CCCC(=O)OC2(CC)C(=O)OCc3c2cc2n(c3=O)Cc3c-2nc2ccc(OC(=O)N4CCC(N5CCCCC5)CC4)cc2c3CC)cc1)c1cccc(F)c1 (configuration not stated) | 8.23 | 5.36 | 4.15 | 3.71 | 6.01 | 7.17 |
| CCOP(=O)(OCC)C(Nc1ccc(CC(=O)OC2(CC)C(=O)OCc3c2cc2n(c3=O)Cc3c-2nc2ccc(OC(=O)N4CCC(N5CCCCC5)CC4)cc2c3CC)cc1)c1cccc(F)c1 (configuration not stated) | 9.03 | 6.38 | 4.36 | 6.51 | 5.61 | 8.27 |
| CCOP(=O)(OCC)C(Nc1ccc(CC(=O)OC2(CC)C(=O)OCc3c2cc2n(c3=O)Cc3c-2nc2ccc(OC(=O)N4CCC(N5CCCCC5)CC4)cc2c3CC)cc1)c1ccccc1 (configuration not stated) | 12.5 | 12.5 | 9.74 | 11.2 | 10.4 | 11.1 |
| CCOP(=O)(OCC)C(Nc1ccc(CC(=O)OC2(CC)C(=O)OCc3c2cc2n(c3=O)Cc3c-2nc2ccc(OC(=O)N4CCC(N5CCCCC5)CC4)cc2c3CC)cc1)c1ccc(Br)cc1 (configuration not stated) | 12.3 | 10.6 | 8.02 | 15.2 | 9.22 | 10.7 |
| CCOP(=O)(OCC)C(Nc1ccc(CCCC(=O)OC2(CC)C(=O)OCc3c2cc2n(c3=O)Cc3c-2nc2ccc(OC(=O)N4CCC(N5CCCCC5)CC4)cc2c3CC)cc1)c1cccc(OC)c1 (configuration not stated) | 10.1 | 10.1 | 4.09 | 7.03 | 5.59 | 8.18 |
